# Shown are actives, neighbours in structure and some others; about 1.8% of the full set was active somewhere.
# Hck Nef HTS – inhibitors of Nef-activated human Hck kinase, primary screen, biochemical, Z-Lyte FRET, 384-well, Hck-YEEI | 220,000 compounds, 0.68% hits | inhibition, % at 20 µM | AID 463187, 2010 | Recombinant Hck-YEEI plus Nef, Z-Lyte FRET kinase assay | Tyrosine-protein kinase HCK (Homo sapiens), P08631;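 active = Hck-Nef kinase inhibition above about 50%, limit read from the data; inactive = inhibition below that limit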
# Target sequence (P08631 whole entry, looked up): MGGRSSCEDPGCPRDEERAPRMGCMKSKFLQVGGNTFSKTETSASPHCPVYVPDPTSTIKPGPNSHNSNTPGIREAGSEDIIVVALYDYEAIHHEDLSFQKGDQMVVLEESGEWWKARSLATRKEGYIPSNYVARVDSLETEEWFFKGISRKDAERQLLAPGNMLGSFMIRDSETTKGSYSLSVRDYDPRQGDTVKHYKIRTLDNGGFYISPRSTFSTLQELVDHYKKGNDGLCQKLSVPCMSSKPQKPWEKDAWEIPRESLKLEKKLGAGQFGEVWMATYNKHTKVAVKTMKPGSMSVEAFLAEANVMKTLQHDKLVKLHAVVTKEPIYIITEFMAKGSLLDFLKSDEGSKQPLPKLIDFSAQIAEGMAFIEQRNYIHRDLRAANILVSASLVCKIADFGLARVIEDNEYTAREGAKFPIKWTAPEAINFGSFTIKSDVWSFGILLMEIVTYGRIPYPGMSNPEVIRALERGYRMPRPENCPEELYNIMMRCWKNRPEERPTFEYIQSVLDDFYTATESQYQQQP
# RanGTP-Impb inh – inhibitors of RanGTP-importin-beta interaction, primary screen, biochemical, FRET, CFP-Ran, YFP-importin-beta, homogeneous; Ran GTPase (GTP-bound) - importin-beta complex; cell-free CFP-Ran/YFP-importin-beta FRET ratio; inhibition, % (test concentration not listed); 300,000 compounds, 1.1% hits; AID 2216, 2009;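 active = more than half of the replicate wells show a fall in the fluorescence ratio signal beyond about 16%, limit read from the data, passing the limit was not always enough; inconclusive = exactly half of the replicate wells pass the set limit; inactive = fewer than half of replicates pass the limit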
# Runt-CBFb FRET – inhibitors of RUNX1 Runt–CBFb binding, primary screen, biochemical, FRET, Cerulean-Runt, Venus-CBFb, uHTS | Cerulean-Runt/Venus-CBFb FRET ratio 530/480, 1 h | inhibition, % at 20 µM | 220,000 compounds, 0.46% hits;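 active = inhibition over about 50% at 20 µM in the single-dose screen, limit read from the data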
#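 Assay system: Cerulean-Runt domain / Medium: Tris 50 mM pH 7.5, KCl, K2SO4, 0.01% BSA / Timing: protein complex preformed 1 h, compound exposure 1 h, room temperature, dark / Measured by: FRET, excitation 422 nm, emission at 530 and 480 nm / Evaluation: loss of energy transfer signal / Control set: 5 µM unlabeled CBFb as full-inhibition high control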
# Runt-SMMHC FRET – inhibitors of RUNX1 Runt–CBFb-SMMHC binding, primary screen, biochemical, FRET, Cerulean-Runt, Venus-CBFb-SMMHC, uHTS; inhibition, % at 20 µM; 220,000 compounds, 0.74% hits; AID 1434, 2008; Cerulean-Runt/Venus-CBFb-SMMHC FRET ratio 530/480, 1 h;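 active = mean inhibition across duplicate retests at 20 µM reaching about 50%, limit read from the data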;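 also: inhibitors lower the FRET ratio by blocking Runt binding to CBFb-SMMHC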
# Runt-CBFb TRFRET – inhibitors of RUNX1 Runt–CBFb binding, biochemical, TR-FRET | shares compounds with Runt-CBFb FRET | TR-FRET RUNX1 Runt domain-CBFb binding | inhibition, % at 20 µM | 480 compounds, 20% hits | AID 1502, 2009; in the data active = inhibition above about 40%
# YIC counter – YIC intramolecular FRET probe signal interference, dose response, counter-screen for RanGTP-importin-beta inhibitor project, biochemical, fluorescence FRET | 1,000 compounds, 40% hits | shares compounds with RanGTP-Impb inh | Purified YIC probe, intramolecular FRET ratio YFP/CFP | IC50, µM | AID 435026, 2010;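 active = fitted half-maximal inhibitory concentration no more than tenfold above the top dose tested; inconclusive = flat fit with 30 to 70% activity, or poor fit; inactive = half-maximal concentration beyond tenfold above the top dose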
# Hck Nef conf – retest of Hck:Nef kinase inhibitor hits, confirmation, biochemical, Z-Lyte FRET, 384-well, p-Tyr peptide counterscreen; shares compounds with Hck Nef HTS; Recombinant Hck-YEEI:Nef, Z-Lyte FRET kinase assay; calls only at 10 µM; 1,300 compounds, 28% hits; AID 463188, 2010;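 active = average inhibition of at least 50%, with Z-scores no higher than 3 in both the phospho-tyrosine peptide and fluorescence counterscreens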
# A number is an active result; . = inactive; ? = inconclusive; / = no result shown.
SMILES,Hck Nef HTS,RanGTP-Impb inh,Runt-CBFb FRET,Runt-SMMHC FRET,Runt-CBFb TRFRET,YIC counter,others
CCCn1nc(NC(=O)C2CCCO2)c2cc3cccc(C)c3nc21 (configuration not stated),52,68,62,82,.,/,Hck Nef conf=.
CCOC(=O)CSc1nnc(NC(=O)CCc2ccccc2)s1,/,.,/,/,/,/,
CCOC(=O)/C=C1\SCC(=O)N1CC(=O)c1ccc[nH]1,.,21.1,/,.,/,.,
CCOCCCNC(=O)/C(C#N)=C/c1cc(Br)c(O)c(Br)c1,.,38,68,116,.,15,
O=C(CSc1nc2ccccc2n1CC(=O)NCc1ccccc1)NCc1ccco1,.,.,.,.,/,/,
CCOc1ccc(N2C(=O)C3C4C=CC(CC4)C3C2=O)c([N+](=O)[O-])c1 (configuration not stated),.,19.8,.,.,/,.,
COc1c(O)ccc(/C=C(\C#N)c2nc3ccccc3[nH]2)c1[N+](=O)[O-],50,20,74,100,.,/,Hck Nef conf=.
COc1cc2cc(C(N)=O)c(N)nc2cc1OC,.,49.2,101.4,79.2,/,10.1,
CCOC(=O)c1cc[n+](CC(=O)c2ccc(F)cc2)cc1,.,.,.,.,/,/,
COCCNC(=S)Nc1cc2oc3ccccc3c2cc1OC,/,.,/,/,/,/,
COc1ccc(N2C(=O)C3NN=C(C(=O)OCc4ccccc4)C3C2=O)cc1 (configuration not stated),.,.,.,.,/,/,
Cc1ccc2cc(C#N)c(N3CCCC3)nc2c1C,.,26,.,53,/,5.3,
CC(NC(=O)COC(=O)C1CSC2(C)CCC(=O)N12)C12CC3CC(CC(C3)C1)C2 (configuration not stated),.,.,.,.,/,/,
CC1=C(C(=O)OCCOC(C)C)C(c2cccnc2)C2=C(CCCC2=O)N1 (configuration not stated),.,.,.,.,/,/,
Cc1ccc(F)c(NC(=O)c2c(-c3ccccc3)noc2C)c1,/,.,/,/,/,/,
CCN(CC)S(=O)(=O)c1ccc(OC)c(NS(=O)(=O)c2ccc(F)cc2)c1,.,.,50,.,.,/,
Oc1cccc(/C=N/Nc2cc(N3CCCC3)nc(N3CCCC3)n2)c1,.,21,.,.,/,.,
CCN1C2=C(C(=O)CCC2)C(c2ccc(O)c(Br)c2)C2=C1CCCC2=O,.,35,54,122,.,8.4,
COc1ccc(CN2C(=O)/C(=C/c3ccc(-c4ccc(Cl)c(C(=O)O)c4)o3)SC2=S)cc1,.,/,.,.,/,/,
CCOc1ccc(Nc2c3ccccc3nc3ccccc23)cc1,.,54,60,.,41,.,
CCCCn1c(NC(=O)c2ccc(Br)o2)c(S(=O)(=O)c2ccccc2)c2nc3ccccc3nc21,84,25,64,136,.,4.9,
COCCN1C=C(C(=O)OC)C(c2cc(Br)c(OC)c(OC)c2)C(C(=O)OC)=C1,68,20,73,142,.,31,
CC1CC1c1ccc(/C=C(\C#N)C(=O)Nc2ccc(Cl)cc2)o1 (configuration not stated),.,16,.,.,/,.,
COc1ccc(-n2c(O)c(/C=N/NS(=O)(=O)c3ccc(C)cc3)c3ccccc3c2=O)cc1OC,.,.,.,.,/,/,
C=CCn1c(N)c(C(=O)OCCC)c2nc3ccccc3nc21,.,21,69,119,.,.,
SMILES,Hck Nef HTS,RanGTP-Impb inh,Runt-CBFb FRET,Runt-SMMHC FRET,Runt-CBFb TRFRET,YIC counter,others
Cc1cccc(-c2nnc(NC(=O)c3ccc(N4C(=O)CCC4=O)cc3)s2)c1,.,17,.,.,/,.,
CC1=NN(c2ccc(C)cc2)C(=O)/C1=C\C=C\c1ccccc1,.,.,.,.,/,/,
COc1ccc(F)cc1C(=O)C1CCCN(C(=O)C2=C(C)OCCO2)C1 (configuration not stated),.,.,.,.,/,/,
Cc1cccc(C2NC(=O)c3c(sc(C)c3C)N2)c1O (configuration not stated),.,.,51,.,.,/,
CCOC(=O)CC(=O)CSc1nc2c(cc1C#N)CCC2,.,16,.,.,/,24,
C/C(=N\NC(=S)NCCc1ccccc1)c1cccc(Br)c1,.,.,.,.,/,/,
CC(=O)Nc1ccc(S(=O)(=O)Oc2cccc(/C=N/N=C3/NC(=O)C(CC(=O)O)S3)c2)cc1 (configuration not stated),.,.,.,.,/,/,
CC1(C)CC(=O)C/C(=N\NC(=O)C2CC23CCC3)C1 (configuration not stated),.,18.2,.,.,/,.,
c1ccc(-c2cc(NCCN3CCCCC3)c3ccccc3n2)cc1,/,.,/,/,/,/,
Nc1nonc1-n1nnc(C(=O)N/N=C/c2ccccc2)c1CSc1ccc(Cl)cc1,.,17,.,.,/,.,
COc1ccc(CCNC(=O)c2cc3c(=O)n4ccccc4nc3n(C3CCCCC3)c2=N)cc1OC,/,23,/,/,/,26,
CSC1=C(C#N)C(c2sccc2C)CC(=O)N1 (configuration not stated),.,.,.,.,/,/,
Cc1ccnc(NC(=S)NC(=O)/C=C/c2ccco2)c1,.,.,.,.,/,/,
C[C@@H]1CN([C@@H](C)CO)C(=O)c2cc(NS(C)(=O)=O)ccc2O[C@@H](C)CCCCO[C@H]1CN(C)C(=O)Cc1ccccc1,/,/,/,/,/,.,
CC(=O)N1CCc2c(sc(NC(=O)c3ccc4c(c3)OCCO4)c2C#N)C1,.,39,65,90,.,52,
CN(C)c1ccc(CNC(=O)CCNS(=O)(=O)c2cc(Br)cnc2N)cc1,/,.,/,/,/,/,
Cc1ccc(NC(=O)C2CCN(S(=O)(=O)c3ccc4c(c3)OCCO4)CC2)nc1,/,.,/,/,/,/,
N#Cc1cc2c(=O)n3ccccc3nc2n(CC2CCCO2)c1=N (configuration not stated),.,/,/,/,/,/,
O=C1CCc2ccc(NS(=O)(=O)c3ccc(F)cc3)cc2N1,.,.,.,.,/,/,
CC(C)NC(=O)c1cc2c(=O)n3ccccc3nc2s1,/,.,/,/,/,/,
CCc1cc(=O)oc2cc3occ(C)c3cc12,.,.,.,.,/,/,
Oc1ccc(O)c(Cc2nc3ccccc3s2)c1,.,.,51,.,43,/,
O=C(c1ccc(F)cc1)c1cc2ccc(O)cc2oc1=O,/,37,/,/,/,13,
CCc1c(C)c2cc(Cl)c(O)c(CN3CCCCC3)c2oc1=O,118,22,85,156,.,26,
CN1CCc2c(sc3ncn4nc(-c5ccccc5O)nc4c23)C1,.,/,57,125,.,/,
